From ChEMBL document CHEMBL1156880, “Isosorbide-based cholinesterase inhibitors; replacement of 5-ester groups leading to increased stability” (Bioorg Med Chem, 2010) come the findings set out here.

Active and inactive are the calls of the source. The rule behind the calls is not given here.

For experiment [1], the target named is T1, Cholinesterase (Homo sapiens, UniProt P06276). The experiment in a line: Inhibition of human plasma BuChE at 100 uM preincubated for 30 mins before substrate addition by Ellman's assay. Format: cell-free. The gist of the method:
(§1)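 Ellman assay, phosphate buffer pH 8.0. Human plasma from heparinised venous blood, centrifuged and diluted 1 mL to 20 mL in buffer, with DTNB. Inhibitor, in acetonitrile/water 1:1 as vehicle, preincubated 30 min before butyrylthiocholine is added (final 0.5 mM); 412 nm read over 5 min. Screened at 100 μM; IC50 determined only where inhibition exceeded 90%. Controls without enzyme; n = 6.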

Experiment [2] addresses Acetylcholinesterase (Electrophorus electricus) (UniProt O42275). The experiment in a line: Inhibition of electric eel AChE at 100 uM preincubated for 30 mins before substrate addition by Ellman's assay. In outline: (§2)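 Ellman assay, phosphate buffer pH 8.0. Inhibitor, in acetonitrile/water 1:1 as vehicle, preincubated with enzyme 30 min before acetylthiocholine is added (final 0.5 mM); 412 nm read over 5 min. Screened at 100 μM; IC50 found by serial lower concentrations only where inhibition exceeded 90%. Controls without enzyme account for spontaneous hydrolysis; n = 6.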
(In general: DTNB colorimetry detects thiols as they appear.)

Another experiment addresses Acetylcholinesterase (Electrophorus electricus, UniProt O42275). The experiment in a line: Inhibition of electric eel AChE preincubated for 30 mins before substrate addition by Ellman's assay. The gist of the method:
as §2

The nature of experiment [3]: Selectivity for electric eel AChE over human plasma BuChE. It is filed as cell-free. The gist of the method:
(§3)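 Ratio of the 30 min BuChE and AChE IC50 values from the Ellman assays, using 100 μM in place of any IC50 that was not determined.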

The target in experiment [4] is T1, Cholinesterase. The experiment is described as follows: Inhibition of human plasma BuChE preincubated for 30 mins before substrate addition by Ellman's assay. In outline: as §1
Experiment [5] is described as follows: Selectivity for human plasma BuChE over electric eel AChE. It is filed as cell-free. The gist of the method: as §3
The test system of a further experiment is Mus musculus. The experiment is described as follows: Inhibition of BuChE in CD1 mouse plasma at 1 mg/kg, ip administered as single dose measured after 72 hrs. It is filed as functional, organism-based. Details: dose 1 mg/kg. The gist of the method: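 Male CD-1 mice (35–40 g) given one ip injection, 0.1 mL per 10 g body weight, into the left lower abdominal quadrant; n = 9 split into three subgroups of 3 for serial sampling. Submandibular blood (about 50 μL) collected into lithium heparin and kept on ice; terminal sampling by cardiac puncture under ketamine/xylazine. Plasma spun 10 min at 4 °C, then BuChE activity read ex vivo by Ellman assay.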

T1 sequence (P06276 whole entry): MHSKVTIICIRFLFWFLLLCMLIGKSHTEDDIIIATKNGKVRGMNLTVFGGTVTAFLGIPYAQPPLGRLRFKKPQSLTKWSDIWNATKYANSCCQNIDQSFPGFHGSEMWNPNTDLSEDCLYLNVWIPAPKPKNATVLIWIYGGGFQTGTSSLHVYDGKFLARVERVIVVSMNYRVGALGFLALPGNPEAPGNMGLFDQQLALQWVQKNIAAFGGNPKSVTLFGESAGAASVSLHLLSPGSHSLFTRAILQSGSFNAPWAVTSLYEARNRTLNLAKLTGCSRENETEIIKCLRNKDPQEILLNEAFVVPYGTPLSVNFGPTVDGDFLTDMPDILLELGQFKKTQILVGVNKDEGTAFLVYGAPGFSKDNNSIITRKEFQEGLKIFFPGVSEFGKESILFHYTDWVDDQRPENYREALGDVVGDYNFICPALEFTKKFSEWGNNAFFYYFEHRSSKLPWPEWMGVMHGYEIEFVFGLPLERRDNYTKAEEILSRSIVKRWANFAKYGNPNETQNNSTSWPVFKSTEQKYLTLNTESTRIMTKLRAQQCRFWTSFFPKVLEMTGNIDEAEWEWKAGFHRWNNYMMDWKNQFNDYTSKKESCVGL
Sequence of Acetylcholinesterase (Electrophorus electricus) (O42275 24-633 limits assumed): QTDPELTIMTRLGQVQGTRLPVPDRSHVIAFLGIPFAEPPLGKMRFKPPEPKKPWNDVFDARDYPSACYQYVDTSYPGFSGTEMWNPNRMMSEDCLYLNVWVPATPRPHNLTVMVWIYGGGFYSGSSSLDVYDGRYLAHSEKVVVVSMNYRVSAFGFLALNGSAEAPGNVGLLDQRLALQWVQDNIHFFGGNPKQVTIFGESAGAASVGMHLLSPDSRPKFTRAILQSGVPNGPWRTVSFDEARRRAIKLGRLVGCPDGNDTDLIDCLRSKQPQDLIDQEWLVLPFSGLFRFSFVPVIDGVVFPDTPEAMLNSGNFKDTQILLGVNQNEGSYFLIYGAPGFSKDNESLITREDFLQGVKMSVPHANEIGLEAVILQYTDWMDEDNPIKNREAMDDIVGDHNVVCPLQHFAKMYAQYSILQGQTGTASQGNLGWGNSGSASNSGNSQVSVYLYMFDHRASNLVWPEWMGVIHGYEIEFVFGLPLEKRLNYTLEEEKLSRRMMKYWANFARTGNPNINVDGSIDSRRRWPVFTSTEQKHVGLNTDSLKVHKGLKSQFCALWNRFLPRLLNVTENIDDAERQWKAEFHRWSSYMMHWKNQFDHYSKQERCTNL
Sequence of Acetylcholinesterase (O42275 whole entry): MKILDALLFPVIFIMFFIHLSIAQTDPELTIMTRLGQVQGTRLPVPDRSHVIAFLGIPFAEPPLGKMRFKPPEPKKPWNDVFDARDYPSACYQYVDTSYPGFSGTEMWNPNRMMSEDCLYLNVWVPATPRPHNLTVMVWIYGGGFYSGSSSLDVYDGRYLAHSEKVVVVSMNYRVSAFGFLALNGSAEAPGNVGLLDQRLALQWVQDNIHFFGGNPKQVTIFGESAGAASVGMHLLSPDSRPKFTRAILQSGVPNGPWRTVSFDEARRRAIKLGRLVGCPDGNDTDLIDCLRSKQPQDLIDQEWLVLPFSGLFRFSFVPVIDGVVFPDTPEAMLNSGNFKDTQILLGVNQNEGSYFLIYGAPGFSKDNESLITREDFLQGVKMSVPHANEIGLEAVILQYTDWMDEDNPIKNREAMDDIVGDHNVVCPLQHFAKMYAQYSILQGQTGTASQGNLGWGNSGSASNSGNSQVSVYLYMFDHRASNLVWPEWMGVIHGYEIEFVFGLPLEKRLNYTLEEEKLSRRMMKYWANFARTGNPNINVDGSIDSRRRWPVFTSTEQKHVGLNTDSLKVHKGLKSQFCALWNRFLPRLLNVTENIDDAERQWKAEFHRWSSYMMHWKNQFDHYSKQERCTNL

As usually defined, the inhibition is the share of the control response that was lost under treatment. With `O=C1CO[C@H]2[C@H](OC[C@@H]2OC(=O)NCc2ccccc2)O1` (relative stereo), the figures for the inhibition (against Cholinesterase [1]; in experiment [2]) were 56% and 10%, respectively.

As to `O=C(NCc1ccccc1)O[C@H]1CO[C@@H]2/C(=N/O)CO[C@H]12`, the inhibition at Cholinesterase [1] is 40%; in experiment [2] it was 83%.

Usually IC50 stands for the midpoint of a concentration-inhibition curve. Read a low IC50 as higher potency. In turn, `O=C(Nc1ccc([N+](=O)[O-])cc1)O[C@H]1CO[C@H]2[C@@H]1OC[C@H]2OC(=O)Nc1ccc([N+](=O)[O-])cc1` had an inhibition on Cholinesterase [1] of 17.4%. Half-maximal inhibition against Acetylcholinesterase (IC50) was put at 5.4 µM. Further, the Selectivity ratio in experiment [3] is 18.5.

`CCCNC(=O)O[C@H]1CO[C@H]2[C@@H]1OC[C@H]2OC(=O)NCCC` had an IC50 at Cholinesterase [4] of 10.4 µM. In addition, the Selectivity ratio in experiment [5] worked out at 9.6. The compound also registered an inhibition in experiment [2] of 28%.

Take `O=C(NCc1ccccc1)O[C@H]1CO[C@@H]2/C(=N/OC(=O)c3ccccc3)CO[C@H]12`: the inhibition came out at 64.8% at Cholinesterase [1] and 9% in experiment [2].

At Cholinesterase [4], `O=C(NCc1ccccc1)O[C@H]1CO[C@H]2[C@@H]1OC[C@H]2OCc1ccccc1` showed an IC50 of 0.052 µM. In the experiment with Mus musculus, the inhibition entry was “Active”. Further, the Selectivity ratio in experiment [5] was determined as 1920. In experiment [2], this compound returned an inhibition of 55%.

Regarding `O=C(NCc1ccccc1)O[C@H]1CO[C@H]2[C@@H]1OC[C@H]2OC(=O)NCc1ccccc1`, the IC50 against Cholinesterase [4] is 0.4 µM. Besides, the Selectivity ratio in experiment [5] worked out at 250. For the same compound, in experiment [2], the inhibition worked out at 77%.

With `CCNC(=O)O[C@H]1CO[C@H]2[C@@H]1OC[C@H]2OC(=O)NCC`, the inhibition against Cholinesterase [1] is 55.1%. Besides, the IC50 against Acetylcholinesterase worked out at 6.5 µM. The Selectivity ratio in experiment [3] amounted to 15.4.

Consider `CN1C(=O)CO[C@@H]2[C@@H](OC(=O)NCc3ccccc3)CO[C@@H]21`, for which the inhibition amounted to 63% against Cholinesterase [1] and 6.5% in experiment [2].

Turning to `[N-]=[N+]=N[C@@H]1CO[C@H]2[C@@H]1OC[C@@H]2OC(=O)NCc1ccccc1`, the inhibition at Cholinesterase [1] came out at 50.4%; in experiment [2], 5%.

In turn, `O=C(Nc1ccc(Cl)cc1)O[C@H]1CO[C@H]2[C@@H]1OC[C@H]2OC(=O)Nc1ccc(Cl)cc1` registered an inhibition against Cholinesterase [1] of 7.96%.

For the compound `O=C(NCc1ccccc1)O[C@H]1CO[C@H]2[C@@H]1OC[C@H]2NC(=O)c1ccccc1`, the inhibition against Cholinesterase [1] is 88%; in experiment [2] it was 46%.

Regarding `O=C(Nc1ccccc1)O[C@H]1CO[C@H]2[C@@H]1OC[C@H]2OC(=O)Nc1ccccc1`, the inhibition against Cholinesterase [1] came to 20.6%; in experiment [2] it was 77%.

At Cholinesterase [4], `CCOC(=O)/C=C1\CO[C@@H]2[C@@H](OC(=O)NCc3ccccc3)CO[C@H]12` yielded an IC50 of 4.8 µM. Besides, the Selectivity ratio in experiment [5] turned out to be 21. For the same compound, in experiment [2], the inhibition was 4.9%.

As to `O=C(NCc1ccccc1)O[C@H]1CO[C@@H]2C(=O)CO[C@H]12`, the figures for the inhibition (against Cholinesterase [1]; in experiment [2]) were 46% and 10%, respectively.

The compound `CCCCNC(=O)O[C@H]1CO[C@H]2[C@@H]1OC[C@H]2OC(=O)NCCCC` registered an IC50 at Cholinesterase [4] of 1.22 µM. Besides, the Selectivity ratio in experiment [5] turned out to be 81. The inhibition in experiment [2] turned out to be 13%.

With `O=C(NCc1ccccc1)O[C@H]1CO[C@@H]2C=CO[C@H]12`, at Cholinesterase [4], half-maximal inhibition (IC50) required 10.2 µM. Besides, in experiment [5], the Selectivity ratio was 9.7. The compound also returned an inhibition in experiment [2] of 9.8%.
